Assay [1] deals with MCF7. Nature of the assay: Cell cycle arrest in human MCF7 cells assessed as accumulation at G0/G1 phase at 2 times GI50 after 24 hrs by flow cytometry. It counts as functional. In outline: (§1)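 Cells were trypsinized, PBS-washed, fixed in ice-cold ethanol, and stained with propidium iodide plus RNase for 30 min at room temperature. G0/G1, S and G2/M fractions were measured by flow cytometry.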

For assay [2], the system named is M21. Nature of the assay: Inhibition of nuclear translocation of thioredoxin-1 from cytosol in human M21 cells at 2 times GI50 after 16 hrs by immunocytofluorescence. It counts as functional, cell-based. In outline: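 Cells were fixed in 3.7% formaldehyde (20 min), permeabilized with 0.1% saponin and blocked with 3% BSA. Staining used anti-Trx-1 monoclonal (1:200, 2 h, 37 °C) and Alexa-488 anti-mouse IgG (1:1000, 1 h). Trx-1 cytosol/nucleus localization was read by confocal immunofluorescence.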

The test system of assay [3] is MCF7. Put plainly: Cell cycle arrest in human MCF7 cells assessed as accumulation at G2/M phase at 2 times GI50 after 24 hrs by flow cytometry. It counts as functional. In a few lines: as §1
On the technique in general: A flow cytometer gives signals particle by particle.

The subject of assay [4] is MCF7. Put plainly: Cell cycle arrest in human MCF7 cells assessed as accumulation at S phase at 2 times GI50 after 24 hrs by flow cytometry. Format: functional. In outline: as §1
For assay [5], the system named is MCF7. Put plainly: Antiproliferative activity against human MCF7 cells after 48 hrs by sulforhodamine B method. Format: functional. Particulars: for GI50: MCF7, 48 h. In a few lines: (§2)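 Seeding per well: 5 × 10³ HT-29 cells, or 3.5 × 10³ M21 or MCF-7 cells. Drugs were dissolved fresh in DMSO and serially diluted in medium (final range 100 to 0.3), with DMSO held at 0.12%. Cells were exposed for 48 h, fixed with cold TCA (10% final, 1 h, 4 °C) and stained with 0.1% SRB for 15 min. Dye was solubilized in 10 mM Tris and read at A585. Day-0 OD was subtracted, inhibition was calculated against DMSO cells, and n ≥ 3.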
For orientation: In SRB staining, fixed cells bind dye roughly in proportion to their protein.

For assay [6], the system named is M21. Nature of the assay: Antiproliferative activity against human M21 cells after 48 hrs by sulforhodamine B method. Particulars: for GI50: M21, 48 h. Format: functional. In a few lines:
as §2

The test system of the next assay is HT-29. Put plainly: Antiproliferative activity against human HT29 cells after 48 hrs by sulforhodamine B method. It counts as functional. Particulars: for GI50: HT-29, 48 h. In a few lines: as §2
The test system of assay [7] is M21. Nature of the assay: Induction of beta2-tubulin alkylation in human M21 cells at 2 times GI50 by Western blot analysis. It counts as cell-based. In outline:
(§3)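 Floating and adherent cells were pooled and lysed in boiled Laemmli buffer; protein was measured by Lowry. 20 µg per lane ran on 10% SDS-PAGE and was blotted with anti-βII-tubulin (1:500), HRP anti-mouse (1:2500) and ECL. Alkylation was scored as a faster-migrating βII-tubulin band.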
On the technique in general: A western blot detects proteins with antibodies after separation by electrophoresis.

For assay [8], the system named is M21. Nature of the assay: Induction of beta2-tubulin alkylation in human M21 cells at 2 times GI50 after 48 hrs by Western blot analysis. It counts as cell-based. In a few lines: as §3

This passage reports Activity and GI50 results from ChEMBL document CHEMBL1155843, “Selective alkylation of beta(II)-tubulin and thioredoxin-1 by structurally related subsets of aryl chloroethylureas leading to either anti-microtubules or redox modulating agents” (2008).

Structures are written as SMILES. Calls of active or inactive are those of the source. No cut-off for these calls is given here.

Usually GI50 stands for the concentration giving 50% growth inhibition. A high value points to lower sensitivity of the cells. With `O=C(NCCCl)Nc1cccc(C2CCCCC2)c1`, the Activity in the assay on MCF7 [1] was 52%; in the assay with MCF7 [3], 16%; with MCF7 [4] it was 32%. Besides, the outcome in the assay on M21 [2] was Active. In addition, the results for the GI50 in the assay on MCF7 [5], with M21 [6] and in the assay on HT-29 were 20 µM, 18 µM and 11.7 µM, respectively. Further, the outcome in the assay with M21 [7] was inactive.

`O=C(NCCCl)Nc1cccc(OC2CCCCCC2)c1`: the outcome in the assay with M21 [2] was Active. In the assay on M21 [7], the result was inactive.

Regarding `O=C(NCCCl)Nc1ccc(I)cc1`, the outcome with M21 [8] was Active.

For `O=C(NCCCl)Nc1ccc(OC2CCCCCCC2)cc1`, the Activity is on record as 70% in the assay on MCF7 [1], 16% in the assay on MCF7 [3] and 14% in the assay with MCF7 [4]. Also, in the assay with M21 [2], the result was Active. The GI50 came to 18 µM in the assay on MCF7 [5], 26 µM in the assay with M21 [6] and 14 µM with HT-29. For the same compound, the outcome with M21 [7] was inactive.

Turning to `CCC1(c2ccc(NC(=O)NCCCl)cc2)CCCCC1`, the Activity is given as 66% in the assay on MCF7 [1], 17% in the assay with MCF7 [3] and 17% in the assay with MCF7 [4]. For the same compound, in the assay with M21 [2], the result was Active. The GI50 in the assay on MCF7 [5] came out at 17 µM; in the assay on M21 [6] it was 19 µM; in the assay with HT-29 it was 9.1 µM. For the same compound, in the assay with M21 [7], the outcome was inactive.

As to `O=C(NCCCl)Nc1cccc(OC2CCCCC2)c1`, the outcome with M21 [7] was inactive.

Regarding `O=C(NCCCl)Nc1cccc(OC2CCCC2)c1`, in the assay on M21 [7], the outcome was inactive.

In the case of `O=C(NCCCl)Nc1cccc(OC2CCCCCCC2)c1`, the Activity in the assay on MCF7 [1] worked out at 61%; with MCF7 [3], 10%; in the assay on MCF7 [4], 29%. Moreover, the outcome with M21 [2] was Active. In addition, the GI50 with MCF7 [5] is 23 µM; with M21 [6], 30 µM; in the assay with HT-29, 20 µM. In the assay on M21 [7], the outcome was inactive.

Consider `O=C(NCCCl)Nc1ccc(Oc2ccccc2)cc1`, for which the Activity with MCF7 [1] worked out at 15%; with MCF7 [3] it was 65%; in the assay on MCF7 [4], 20%. The outcome with M21 [2] and in the assay with M21 [7] was inactive.

With `O=C(NCCCl)Nc1ccc(C2CCCCC2)cc1`, the outcome in the assay with M21 [2] was Active. Besides, in the assay on M21 [7], the outcome was inactive.

Regarding `CCNC(=O)Nc1ccc(C2CCCCC2)cc1`, the Activity stood at 55% in the assay with MCF7 [1], 22% with MCF7 [3] and 23% in the assay with MCF7 [4]. The outcome in the assay with M21 [2], with MCF7 [5], with M21 [6], in the assay on HT-29 and in the assay on M21 [7] was inactive.

On to `CC1(c2ccc(NC(=O)NCCCl)cc2)CCCCC1`, for which the Activity with MCF7 [1] was determined as 60%; with MCF7 [3] it was 31%; with MCF7 [4], 9%. Further, the outcome in the assay on M21 [2] was Active. For the same compound, the GI50 was 18 µM with MCF7 [5], 16 µM in the assay on M21 [6] and 7.8 µM in the assay with HT-29. The outcome with M21 [7] was inactive.

Turning to `O=C(CCl)NC(=O)Nc1cccc(C2CCCCC2)c1`, the result in the assay on M21 [2] was Active. Besides, the GI50 in the assay with M21 [6] was 2.4 µM. The outcome with M21 [7] was inactive.

For `O=C(CCl)NC(=O)Nc1ccccc1`, the result with M21 [2] and in the assay with M21 [7] was inactive. This compound returned a GI50 with M21 [6] of 6.9 µM.

Consider `CC1CCC(Oc2cccc(NC(=O)NCCCl)c2)CC1` (stereo not given), for which the Activity in the assay on MCF7 [1] is recorded as 65%; with MCF7 [3] it was 15%; in the assay with MCF7 [4] it was 20%. Further, the outcome in the assay with M21 [2] was Active. Also, the GI50 in the assay on MCF7 [5] was 33 µM; in the assay on M21 [6], 32 µM; with HT-29 it was 19 µM. In addition, in the assay with M21 [7], the result was inactive.

Turning to `O=C(NCCCl)Nc1ccc2c(c1)CCC2`, the figures for the Activity with MCF7 [1], in the assay with MCF7 [3] and in the assay on MCF7 [4] were 31%, 40% and 29%, respectively. Also, in the assay with M21 [8], the outcome was Active.

Turning to `CC1CCC(Oc2ccc(NC(=O)NCCCl)cc2)CC1` (stereo not given), the Activity in the assay on MCF7 [1] worked out at 63%; in the assay on MCF7 [3], 25%; in the assay on MCF7 [4], 13%. Further, the outcome in the assay on M21 [2] was Active. Further, the GI50 with MCF7 [5] came out at 21 µM; in the assay on M21 [6], 23 µM; in the assay with HT-29, 16 µM. Moreover, the outcome in the assay with M21 [7] was inactive.

In the case of `O=C(NCCCl)Nc1ccc2c(c1)Cc1ccccc1-2`, the Activity in the assay on MCF7 [1] stood at 11%; with MCF7 [3], 32%; in the assay on MCF7 [4] it was 57%. In addition, the result in the assay with M21 [8] was Active. For the same compound, in the assay on M21 [2], the outcome was inactive.

As to `O=C(NCCCl)Nc1ccc(OC2CCCC2)cc1`, in the assay with M21 [2], the result was Active. In the assay on M21 [7], the result was inactive.

On to `c1cc(NC2=NCCO2)cc(C2CCCCC2)c1`, for which the result in the assay on M21 [2] was Active. This compound also registered a GI50 in the assay with M21 [6] of 45 µM. In addition, in the assay with M21 [7], the result was inactive.

For `O=C(NCCCl)Nc1ccc(OC2CCCCC2)cc1`, the result with M21 [2] was Active. For the same compound, in the assay on M21 [7], the result was inactive.

Take `O=C(NCCCl)NC1c2ccccc2-c2ccccc21`: the Activity is 63% in the assay on MCF7 [1], 8% with MCF7 [3] and 29% with MCF7 [4]. The result in the assay on M21 [2] and with M21 [7] was inactive.

In the case of `c1cc(C2CCCCC2)ccc1NC1=NCCO1`, in the assay with M21 [2], the outcome was Active. Moreover, in the assay with M21 [6], the GI50 stood at 18 µM. In addition, the result in the assay on M21 [7] was inactive.

In the case of `O=C(NCCCl)Nc1ccc(C2CCCC2)cc1`, the Activity with MCF7 [1] stood at 63%; with MCF7 [3], 13%; with MCF7 [4], 24%. The values for the concentration for 50% growth inhibition (GI50) with MCF7 [5], with M21 [6] and in the assay on HT-29 were 26 µM, 27 µM and 18 µM, respectively. Moreover, the result with M21 [7] was inactive.

With `CC(C)(C)c1ccc(NC(=O)NCCCl)cc1`, the outcome with M21 [8] was Active. For the same compound, the result in the assay on M21 [2] was inactive.

Consider `O=C(NCCCl)Nc1ccccc1`, for which the Activity is 59% in the assay with MCF7 [1], 19% in the assay with MCF7 [3] and 22% in the assay with MCF7 [4]. Besides, the outcome with M21 [2], in the assay on MCF7 [5], with M21 [6], with HT-29 and in the assay on M21 [7] was inactive.

For the compound `O=C(NCCCl)Nc1cccc(Oc2ccccc2)c1`, the Activity with MCF7 [1] is on record as 44%; with MCF7 [3], 30%; in the assay with MCF7 [4], 26%. Besides, in the assay on M21 [8], the outcome was Active. In addition, in the assay with M21 [2], the outcome was inactive.

Take `O=C(NCCCl)Nc1ccc(N2CCOCC2)cc1`: the result in the assay on MCF7 [5], in the assay on M21 [6], in the assay on HT-29 and in the assay on M21 [7] was inactive.

For the compound `O=C(CCl)NC(=O)Nc1ccc(N2CCOCC2)cc1`, in the assay on M21 [6], it took 8.3 µM to inhibit growth by half (GI50). Besides, the outcome in the assay with M21 [7] was inactive.

With `CCCC1(c2ccc(NC(=O)NCCCl)cc2)CCCCC1`, the Activity is 73% in the assay with MCF7 [1], 13% in the assay on MCF7 [3] and 14% with MCF7 [4]. Also, in the assay with M21 [2], the outcome was Active. The GI50 came to 23 µM with MCF7 [5], 36 µM in the assay on M21 [6] and 18 µM with HT-29. The outcome with M21 [7] was inactive.

Turning to `CC(C)(C)c1ccc(NC(=O)NC(=O)CCl)cc1`, the outcome in the assay with M21 [2] was Active. Besides, in the assay on M21 [7], the result was inactive.

In the case of `c1ccc(NC2=NCCO2)cc1`, the outcome in the assay with M21 [2] and in the assay on M21 [7] was inactive. This compound displayed a GI50 in the assay on M21 [6] of 81 µM.

`O=C(NCCCl)Nc1ccc2c(c1)CCCCC2`: the values for the Activity with MCF7 [1], in the assay with MCF7 [3] and in the assay on MCF7 [4] were 33%, 43% and 24%, respectively. The outcome with M21 [2] and in the assay on M21 [7] was inactive. The GI50 in the assay on MCF7 [5] stood at 12 µM; in the assay on M21 [6], 7.2 µM; with HT-29, 3.2 µM.

`O=C(NCCCl)Nc1ccc(OC2CCCCCC2)cc1`: the outcome with M21 [2] was Active. For the same compound, the GI50 in the assay on HT-29 is 13 µM. Further, the outcome in the assay on M21 [7] was inactive.

As for `O=C(CCl)NC(=O)Nc1ccc(C2CCCCC2)cc1`, the result in the assay with M21 [2] was Active. The outcome with M21 [7] was inactive.

`CC(C)(C)c1ccc(NC2=NCCO2)cc1`: the result in the assay on M21 [2] and in the assay with M21 [7] was inactive.

Turning to `c1cc(N2CCOCC2)ccc1NC1=NCCO1`, the outcome in the assay with M21 [2], with M21 [6] and in the assay on M21 [7] was inactive.
